Assay [1] has as its target T1, Ribosomal protein S6 kinase alpha-3 (Homo sapiens, UniProt P51812). In words: Inhibition of RSK2-mediated CREB phosphorylation in HeLa cells expressing luciferase reporter gene. The assay is classed as cell-based. Background: In a reporter assay the amount or activity of a reporter protein is the signal.
In assay [2] the target is T1, Ribosomal protein S6 kinase alpha-3. Put plainly: Inhibition of RSK2 phosphorylation by luminescence assay. The method, boiled down: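 Soluble RSK2 enzyme; its phosphorylation activity was read out in a luminescent kinase assay format adapted from a published method.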

T1 sequence (P51812 whole entry): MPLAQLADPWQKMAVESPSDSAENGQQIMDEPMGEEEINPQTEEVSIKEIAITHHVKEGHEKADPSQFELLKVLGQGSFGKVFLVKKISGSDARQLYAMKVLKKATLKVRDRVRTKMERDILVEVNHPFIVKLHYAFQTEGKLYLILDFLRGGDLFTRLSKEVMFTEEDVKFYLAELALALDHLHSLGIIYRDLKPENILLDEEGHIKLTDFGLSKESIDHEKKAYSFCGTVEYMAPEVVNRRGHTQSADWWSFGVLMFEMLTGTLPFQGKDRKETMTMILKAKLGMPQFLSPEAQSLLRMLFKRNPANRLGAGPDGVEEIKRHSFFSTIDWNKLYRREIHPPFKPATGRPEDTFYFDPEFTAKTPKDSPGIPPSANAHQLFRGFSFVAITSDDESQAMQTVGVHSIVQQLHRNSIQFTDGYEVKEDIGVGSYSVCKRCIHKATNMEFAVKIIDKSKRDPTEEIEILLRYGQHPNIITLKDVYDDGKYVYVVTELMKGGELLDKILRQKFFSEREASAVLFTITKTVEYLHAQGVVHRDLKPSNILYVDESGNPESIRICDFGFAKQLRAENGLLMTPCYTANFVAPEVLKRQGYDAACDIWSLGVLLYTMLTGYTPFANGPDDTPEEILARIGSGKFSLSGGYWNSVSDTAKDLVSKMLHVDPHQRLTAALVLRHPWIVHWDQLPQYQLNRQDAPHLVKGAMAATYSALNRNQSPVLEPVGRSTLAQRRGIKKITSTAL

A word on the IC50: it is the concentration at which inhibition is half-maximal. The low end stands for inhibition by little substance, the high end for a need for much substance. Molecule `CC1CCNC(=O)c2cc3ccc(C(=O)Nc4cccnc4)cc3n21` (centres undefined) had a half-maximal inhibitory concentration (IC50) in assay [1] of 890 nM.

With `O=C(Nc1cccnc1)c1ccc2cc3n(c2c1)CC1(CC1)CNC3=O`, in assay [2], the IC50 is 410 nM.

`O=C(Nc1cccnc1)c1ccc2cc3n(c2c1)CC1(CCOCC1)CNC3=O`: the half-inhibitory concentration (IC50) in assay [2] was > 10000 nM.

Take `CC1CCn2c(cc3ccc(C(=O)Nc4cccnc4)cc32)C(=O)N1` (centres undefined): in assay [2], 2500 nM corresponded to half-maximal inhibition (IC50).

For `CC1CNC(=O)c2cc3ccc(C(=O)Nc4cccnc4)cc3n21` (centres undefined), the half-inhibitory concentration (IC50) in assay [1] is 1630 nM; in assay [2], 170 nM.

Turning to `CC1(C)CNC(=O)c2cc3ccc(C(=O)Nc4cccnc4)cc3n21`, the IC50 amounted to 1550 nM in assay [1] and 210 nM in assay [2].

For `NCC1Cn2c(cc3ccc(C(=O)Nc4cccnc4)cc32)C(=O)N1` (centres undefined), the 50% inhibitory concentration (IC50) in assay [2] came to 970 nM. That is a sub-micromolar value.

The molecule `NC(=O)c1ccc2cc3n(c2c1)CCCNC3=O` displayed an IC50 in assay [2] of 9100 nM.

`O=C(NC1CCCCC1)c1ccc2cc3n(c2c1)CCCNC3=O`: the IC50 in assay [2] was > 10000 nM.

`O=C(Nc1ccccc1)c1ccc2cc3n(c2c1)CCCNC3=O` gave an IC50 in assay [1] of 1930 nM. This counts as single-digit micromolar.

Consider `O=C(Nc1ccc(Cl)cc1)c1ccc2cc3n(c2c1)CCCNC3=O`, for which half-maximal inhibition in assay [2] (IC50) required 180 nM.

Turning to `NC(=O)c1ccccc1NC(=O)c1ccc2cc3n(c2c1)CCCNC3=O`, inhibition in assay [1] was half-maximal at 560 nM (IC50).

With `O=C(Nc1ccncc1)c1ccc2cc3n(c2c1)CCCNC3=O`, the concentration for half-maximal inhibition (IC50) turned out to be 620 nM in assay [1] and 34 nM in assay [2].

`O=C(Nc1ccccn1)c1ccc2cc3n(c2c1)CCCNC3=O`: the IC50 in assay [1] is 2630 nM.

With `O=C(Nc1ncccn1)c1ccc2cc3n(c2c1)CCCNC3=O`, the IC50 in assay [2] is > 10000 nM.

With `O=C(NCc1cccnc1)c1ccc2cc3n(c2c1)CCCNC3=O`, the half-inhibitory concentration (IC50) in assay [1] and in assay [2] was > 10000 nM each time.

The molecule `O=C(Nc1ncc[nH]1)c1ccc2cc3n(c2c1)CCCNC3=O` returned an IC50 in assay [1] of 290 nM.

Regarding `O=C(Nc1cn[nH]c1)c1ccc2cc3n(c2c1)CCCNC3=O`, in assay [1], the half-inhibitory concentration (IC50) was > 10000 nM.

For the molecule `Cn1nccc1NC(=O)c1ccc2cc3n(c2c1)CCCNC3=O`, the IC50 in assay [2] was > 1000 nM.

The molecule `O=C(Nc1cnc2ccccc2c1)c1ccc2cc3n(c2c1)CCCNC3=O` registered an IC50 in assay [1] of 340 nM. This counts as sub-micromolar.

In assay [1], `CC(C)n1ncc2cc(NC(=O)c3ccc4cc5n(c4c3)CCCNC5=O)cnc21` had an IC50 of 840 nM.

`O=C(Nc1ccc2ccccc2n1)c1ccc2cc3n(c2c1)CCCNC3=O`: the IC50 was determined as 1130 nM in assay [1] and 68 nM in assay [2].

In the case of `O=C(Nc1nc2ccccc2s1)c1ccc2cc3n(c2c1)CCCNC3=O`, the IC50 in assay [2] was > 10000 nM.

Regarding `O=C(Nc1nc2ccccc2o1)c1ccc2cc3n(c2c1)CCCNC3=O`, the concentration for half-maximal inhibition (IC50) in assay [1] is > 10000 nM.

In the case of `O=C(Nc1nc2ccccc2[nH]1)c1ccc2cc3n(c2c1)CCCNC3=O`, the half-maximal inhibitory concentration (IC50) in assay [1] is > 10000 nM; in assay [2] it was 4 nM.

Turning to `O=C(Nc1cccnc1)c1ccc2cc3n(c2c1)CCCNC3=O`, the concentration for half-maximal inhibition (IC50) was determined as 1940 nM in assay [1] and 240 nM in assay [2].

`CC1Cn2c(cc3ccc(C(=O)Nc4cccnc4)cc32)C(=O)N1` (centres undefined) had a 50% inhibitory concentration (IC50) in assay [2] of 350 nM.

`CC1CNC(=O)c2cc3ccc(C(=O)Nc4cccnc4)cc3n2C1` (centres undefined): the values for the IC50 in assay [1] and in assay [2] were 4890 nM and 1200 nM, respectively.

On to `NCC1CNC(=O)c2cc3ccc(C(=O)Nc4cccnc4)cc3n2C1` (centres undefined), for which half-maximal inhibition in assay [2] (IC50) was put at 1800 nM.

The molecule `O=C(Nc1nccs1)c1ccc2cc3n(c2c1)CCCNC3=O` yielded an IC50 in assay [2] of 2200 nM.

In the case of `O=C(Nc1cccnc1)c1ccc2cc3n(c2c1)CCNC3=O`, the IC50 in assay [1] is > 10000 nM; in assay [2], 730 nM.

The molecule `C[C@@H]1CNC(=O)c2cc3ccc(C(=O)Nc4cccnc4)cc3n2[C@@H]1C` (relative stereo) showed an IC50 in assay [2] of 240 nM.

As to `C[C@@H]1NC(=O)c2cc3ccc(C(=O)Nc4cccnc4)cc3n2[C@@H]1C` (relative stereo), the IC50 in assay [1] is 840 nM; in assay [2], 45 nM.

As to `C[C@@H]1[C@@H](C)NC(=O)c2cc3ccc(C(=O)Nc4cccnc4)cc3n21` (relative stereo), the midpoint of inhibition in assay [2], the IC50, lay at 871 nM. This counts as sub-micromolar.

These data come from ChEMBL document CHEMBL1938380, “Indole RSK inhibitors. Part 1: discovery and initial SAR” (Bioorg Med Chem Lett, 2012).
